Results reported in PMC8413131 (Oncogene, 2021).

Legend:
CWR22Rv1 cells = experiment: Cell growth assay; format: cell-based; conditions: for cell growth, 3 days: CWR22Rv1, FBS, 5 μM Abi, 20 μM Enza, 20 μM Apal, 0.25-1.0 μM ARVibs, Fig.4A-4B
C4-2B MDVR cells = experiment: Cell growth assay; format: cell-based; conditions: for cell growth, 3 days: FBS, 5 μM Abi, 20 μM Enza, 20 μM Apal, 0.25-1.0 μM ARVibs, Fig.4A-4B
[1] = system: AR-V7 and AR mutants (T878A, K581R, V716M, L702H); experiment: PSA luciferase reporter, AR-V7 and AR mutants in 293 cells; format: cell-based; conditions: FBS conditions, 16 hours, Fig.2G
In short: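 293 cells in FBS medium transfected with vector, AR-V7 or mutant AR (T878A, K581R, L702H, V716M) plus a PSA promoter–luciferase plasmid. Then exposed to anti-androgens or test compound for 16 h before luciferase read-out. Mean ± SD of three independent experiments.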

VCaP xenografts = experiment: Relapsed VCaP tumor model, combination with Enza; format: in vivo, mice; conditions: relapsed VCaP tumors
wild-type AR (WT-AR) = experiment: PSA luciferase reporter, WT-AR in 293 cells; format: cell-based; conditions: FBS conditions, 16 hours, Fig.2G
AR = experiment: Western blot of AR expression in CWR22Rv1 cells; format: cell-based; conditions: 1 μM, 16 hours
[2] = ref [20], [21]; cited from earlier work
CWR22Rv1 xenografts = experiment: CWR22Rv1 tumor xenografts in SCID mice; format: in vivo; conditions: 25 mg/Kg i.p., Supplementary Fig.6B
In short: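 C.B17 SCID males, 4–5 weeks old, given 3 million CWR22Rv1 cells mixed 1:1 with matrigel s.c. in flank. Randomized at 50–100 mm3 tumor volume. Test compound 25 mg/kg i.p. vs vehicle (15% Cremophor EL, 82.5% PBS, 2.5% DMSO, i.p.). Calipers twice weekly; volume = L×W×W×0.52. Tumors, liver and kidney harvested and weighed after 3 weeks; liver and kidney H&E stained.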

LuCaP 35CR xenografts = experiment: LuCaP35CR PDX model, oral administration; format: in vivo, mice; conditions: 150 mg/Kg p.o.

Q: For `C[C@]12CC[C@H](O)CC1=CC[C@@H]1[C@@H]2CC[C@]2(C)C(c3cccnc3)=CC[C@@H]12` [Abi, abiraterone], which “cell growth, 3 days” value (CWR22Rv1 cells) is on record?
A: resistant

Q: And the “cell growth, 3 days” value (C4-2B MDVR cells)?
A: resistant

Q: Which results are given for `CNC(=O)c1ccc(N2C(=S)N(c3cnc(C#N)c(C(F)(F)F)c3)C(=O)C23CCC3)cc1F` [Apal, apalutamide]?
A: transcriptional activity mediated by AR-V7 and AR mutants [1]: could not suppress; cell growth, 3 days (CWR22Rv1 cells): resistant; cell growth, 3 days (C4-2B MDVR cells): resistant

Q: With `CNC(=O)c1ccc(N2C(=S)N(c3ccc(C#N)c(C(F)(F)F)c3)C(=O)C2(C)C)cc1F` [Enza, enzalutamide] as the compound, how does the “transcriptional activity mediated by AR-V7 and AR mutants” value [1] read?
A: could not suppress

Q: What about the “cell growth, 3 days” value (CWR22Rv1 cells) of the same compound?
A: resistant

Q: And the “tumor PSA expression (mouse serum), single treatment” value (VCaP xenografts; Fig.6F)?
A: slightly, but insignificantly, suppressed

Q: And the “tumor growth, single treatment” value (VCaP xenografts; Enza 20 mg/Kg p.o., ARVib-7 75 mg/Kg orally, Fig.6C-6E)?
A: insignificantly inhibited

Q: What about the “cell growth, 3 days” value (C4-2B MDVR cells) of the same compound?
A: resistant

Q: For `CC(O)(CS(=O)(=O)c1ccc(F)cc1)C(=O)Nc1ccc(C#N)c(C(F)(F)F)c1` (centres unmarked) [bicalutamide], which “transcriptional activity mediated by AR-V7 and AR mutants” value [1] is on record?
A: could not suppress

Q: And the WT-AR transcriptional activity (wild-type AR (WT-AR))?
A: suppress

Q: Which “enhancement of Enza treatment (cell growth)” value (CWR22Rv1 cells; CWR22Rv1, 0.5 μM with 20 μM Enza, 3 days, Fig.6A) does the source give for `O=C(Nc1ccc([N+](=O)[O-])cc1Cl)c1cc(Cl)ccc1O` [niclosamide] here?
A: profoundly enhanced

Q: And the “inhibition of AR expression” value (AR; dose series, Fig.1C left)?
A: 84.42%

Q: And the “inhibition of AR expression” value (AR; western blot, Fig.1B)?
A: 89.73%

Q: And the “enhancement of Enza treatment (cell growth)” value (C4-2B MDVR cells; 0.25 μM with 20 μM Enza, 3 days, Supplementary Fig.6E)?
A: profoundly enhanced

Q: What about the bioavailability [2] of the same compound?
A: ~ 10%

Q: What about the mouse body weight (CWR22Rv1 xenografts) of the same compound?
A: did not affect

Q: What about the “suppression of tumor growth / tumor volume compared to vehicle control” value (LuCaP 35CR xenografts; Fig.5C) of the same compound?
A: 50%

Q: And the “tumor PSA expression (mouse serum)” value (LuCaP 35CR xenografts; Fig.5F)?
A: slightly suppressed
